Experimental data taken from ChEMBL document CHEMBL4411272, “Design, synthesis and biological evaluation of AZD9291 derivatives as selective and potent EGFRL858R/T790M inhibitors” (Eur J Med Chem, 2019).

Species on record: Homo sapiens
Assay: Selectivity ratio of IC50 for wild-type EGFR (unknown origin) to IC50 for EGFR T790M/L858R double mutant (unknown origin)
Conditions: not given

| Compound | Ratio IC50 |
| --- | --- |
| CC/C=C\C(=O)Nc1cc(Nc2nccc(-c3cn(C)c4ccc(F)cc34)n2)c(OC)cc1N(C)CCN(C)C | 1.8 |
| COc1cc(N(C)CCN(C)C)c(NC(=O)/C=C\C(C)C)cc1Nc1ncc(C#N)c(-c2cn(C)c3ccccc23)n1 | 4.5 |
| COc1cc(N(C)CCN(C)C)c(NC(=O)/C=C\C(C)C)cc1Nc1ncc(C#N)c(-c2cn(C)c3ccc(F)cc23)n1 | 1.2 |
| CCC/C=C\C(=O)Nc1cc(Nc2ncc(C#N)c(-c3cn(C)c4ccc(F)cc34)n2)c(OC)cc1N(C)CCN(C)C | 5.3 |
| C/C=C\C(=O)Nc1cc(Nc2nccc(-c3cn(C)c4ccccc34)n2)c(OC)cc1N(C)CCN(C)C | 7.6 |

Target: Epidermal growth factor receptor (Homo sapiens, UniProt P00533)
Assay: Inhibition of wild-type EGFR (unknown origin) using substrate-biotin by ELISA-based mobility shift assay
Conditions: not given

Sequence of Epidermal growth factor receptor (Homo sapiens, UniProt P00533) (P00533 whole entry): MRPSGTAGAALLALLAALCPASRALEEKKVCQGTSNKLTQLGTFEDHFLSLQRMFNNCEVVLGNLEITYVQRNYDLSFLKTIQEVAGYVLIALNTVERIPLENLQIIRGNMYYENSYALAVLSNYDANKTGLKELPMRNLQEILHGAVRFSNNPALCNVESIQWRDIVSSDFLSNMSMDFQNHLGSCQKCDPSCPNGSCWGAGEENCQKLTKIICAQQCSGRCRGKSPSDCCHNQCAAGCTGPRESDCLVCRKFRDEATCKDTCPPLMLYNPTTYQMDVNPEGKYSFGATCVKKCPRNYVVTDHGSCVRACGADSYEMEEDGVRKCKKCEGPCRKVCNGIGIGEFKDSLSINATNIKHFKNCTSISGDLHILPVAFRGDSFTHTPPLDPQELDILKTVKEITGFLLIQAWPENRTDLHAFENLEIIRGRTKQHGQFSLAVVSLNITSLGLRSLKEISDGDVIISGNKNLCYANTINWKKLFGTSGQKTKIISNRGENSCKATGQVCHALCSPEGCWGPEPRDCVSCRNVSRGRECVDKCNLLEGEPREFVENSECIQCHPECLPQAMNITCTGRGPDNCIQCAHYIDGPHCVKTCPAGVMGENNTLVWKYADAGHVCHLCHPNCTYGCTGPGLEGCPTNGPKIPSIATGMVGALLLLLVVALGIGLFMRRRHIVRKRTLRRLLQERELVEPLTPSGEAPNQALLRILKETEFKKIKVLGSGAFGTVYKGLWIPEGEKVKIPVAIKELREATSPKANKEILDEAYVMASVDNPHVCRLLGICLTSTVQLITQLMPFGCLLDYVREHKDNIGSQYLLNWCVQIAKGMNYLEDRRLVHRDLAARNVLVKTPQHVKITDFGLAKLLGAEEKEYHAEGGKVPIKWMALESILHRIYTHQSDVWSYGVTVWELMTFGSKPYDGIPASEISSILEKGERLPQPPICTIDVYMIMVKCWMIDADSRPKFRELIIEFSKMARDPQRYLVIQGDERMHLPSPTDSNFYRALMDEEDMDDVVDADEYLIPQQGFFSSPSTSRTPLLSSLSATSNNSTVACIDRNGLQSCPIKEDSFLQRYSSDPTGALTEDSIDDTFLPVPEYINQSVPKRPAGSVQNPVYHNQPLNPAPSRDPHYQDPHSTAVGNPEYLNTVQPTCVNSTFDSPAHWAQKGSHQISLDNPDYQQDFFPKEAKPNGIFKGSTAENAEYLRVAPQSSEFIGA

| Compound | IC50 [nM] |
| --- | --- |
| CCC/C=C\C(=O)Nc1cc(Nc2nc(C)cc(-c3cn(C)c4ccc(F)cc34)n2)c(OC)cc1N(C)CCN(C)C | > 2000 |
| COc1cc(N(C)CCN(C)C)c(NC(=O)C(Cl)=C(Cl)Cl)cc1Nc1nccc(-c2cn(C)c3ccccc23)n1 | > 2000 |
| CC/C=C\C(=O)Nc1cc(Nc2nc(C)cc(-c3cn(C)c4ccc(F)cc34)n2)c(OC)cc1N(C)CCN(C)C | > 2000 |
| COc1cc(N(C)CCN(C)C)c(NC(=O)/C=C\C(C)C)cc1Nc1nc(C)cc(-c2cn(C)c3ccccc23)n1 | > 2000 |
| CC/C=C\C(=O)Nc1cc(Nc2ncc(C#N)c(-c3cn(C)c4ccc(F)cc34)n2)c(OC)cc1N(C)CCN(C)C | > 2000 |
| C=CC(=O)Nc1cc(Nc2ncc(C#N)c(-c3cn(C)c4ccc(F)cc34)n2)c(OC)cc1N(C)CCN(C)C | > 2000 |
| COc1cc(N(C)CCN(C)C)c(NC(=O)/C=C\C(C)C)cc1Nc1nc(C)cc(-c2cn(C)c3ccc(F)cc23)n1 | > 2000 |
| CC/C=C\C(=O)Nc1cc(Nc2nccc(-c3cn(C)c4ccc(F)cc34)n2)c(OC)cc1N(C)CCN(C)C | 684 |
| COc1cc(N(C)CCN(C)C)c(NC(=O)/C=C\C(C)C)cc1Nc1ncc(C#N)c(-c2cn(C)c3ccccc23)n1 | 985 |
| COc1cc(N(C)CCN(C)C)c(NC(=O)/C=C\C(C)C)cc1Nc1nccc(-c2cn(C)c3ccc(F)cc23)n1 | 977 |
| COc1cc(N(C)CCN(C)C)c(NC(=O)/C=C\C(C)C)cc1Nc1ncc(C#N)c(-c2cn(C)c3ccc(F)cc23)n1 | 415 |
| CCC/C=C\C(=O)Nc1cc(Nc2ncc(C#N)c(-c3cn(C)c4ccc(F)cc34)n2)c(OC)cc1N(C)CCN(C)C | 1060 |
| COc1cc(N(C)CCN(C)C)c(NC(=O)/C=C\C(C)C)cc1Nc1nccc(-c2cn(C)c3ccccc23)n1 | > 2000 |
| C/C=C\C(=O)Nc1cc(Nc2nccc(-c3cn(C)c4ccccc34)n2)c(OC)cc1N(C)CCN(C)C | 395 |

Target: Epidermal growth factor receptor (Homo sapiens, UniProt P00533, L858R/T790M)
Assay: Inhibition of EGFR T790M/L858R double mutant (unknown origin) using substrate-biotin by ELISA-based mobility shift assay
Conditions: not given

Sequence of Epidermal growth factor receptor (Homo sapiens, UniProt P00533, L858R/T790M) (P00533 25-1210 T790M/L858R limits assumed): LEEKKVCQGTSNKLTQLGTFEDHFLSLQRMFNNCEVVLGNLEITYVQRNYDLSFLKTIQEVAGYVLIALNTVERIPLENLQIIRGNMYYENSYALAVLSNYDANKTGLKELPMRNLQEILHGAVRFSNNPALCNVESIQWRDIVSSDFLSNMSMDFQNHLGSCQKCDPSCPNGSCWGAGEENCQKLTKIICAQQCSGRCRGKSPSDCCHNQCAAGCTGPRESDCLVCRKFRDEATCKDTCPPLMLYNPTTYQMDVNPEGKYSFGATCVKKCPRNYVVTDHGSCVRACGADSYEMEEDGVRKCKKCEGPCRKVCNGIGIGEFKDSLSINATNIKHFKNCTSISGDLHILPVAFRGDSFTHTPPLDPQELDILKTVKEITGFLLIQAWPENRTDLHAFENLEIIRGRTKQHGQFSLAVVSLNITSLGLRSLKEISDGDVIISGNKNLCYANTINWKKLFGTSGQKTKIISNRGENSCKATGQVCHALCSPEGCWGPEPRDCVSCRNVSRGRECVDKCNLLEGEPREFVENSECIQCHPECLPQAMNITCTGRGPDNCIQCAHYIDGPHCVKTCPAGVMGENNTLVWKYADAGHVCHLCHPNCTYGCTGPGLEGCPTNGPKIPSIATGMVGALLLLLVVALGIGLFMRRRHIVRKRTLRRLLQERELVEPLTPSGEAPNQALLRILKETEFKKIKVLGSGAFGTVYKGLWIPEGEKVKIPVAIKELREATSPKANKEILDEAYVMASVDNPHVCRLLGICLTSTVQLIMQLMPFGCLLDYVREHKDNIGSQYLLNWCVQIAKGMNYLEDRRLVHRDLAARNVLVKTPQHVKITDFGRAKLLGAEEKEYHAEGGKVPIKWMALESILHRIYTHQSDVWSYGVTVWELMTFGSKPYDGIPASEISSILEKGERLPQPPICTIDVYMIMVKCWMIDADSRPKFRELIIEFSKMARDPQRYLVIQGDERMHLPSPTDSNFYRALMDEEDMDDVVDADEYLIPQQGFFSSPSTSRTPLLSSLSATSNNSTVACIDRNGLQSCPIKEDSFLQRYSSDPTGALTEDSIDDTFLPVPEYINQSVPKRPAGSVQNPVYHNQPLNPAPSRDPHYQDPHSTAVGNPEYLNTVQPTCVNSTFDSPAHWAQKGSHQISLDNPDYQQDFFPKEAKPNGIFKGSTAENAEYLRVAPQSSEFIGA

| Compound | IC50 [nM] |
| --- | --- |
| CCC/C=C\C(=O)Nc1cc(Nc2nc(C)cc(-c3cn(C)c4ccc(F)cc34)n2)c(OC)cc1N(C)CCN(C)C | 923 |
| COc1cc(N(C)CCN(C)C)c(NC(=O)C(Cl)=C(Cl)Cl)cc1Nc1nccc(-c2cn(C)c3ccccc23)n1 | > 2000 |
| CC/C=C\C(=O)Nc1cc(Nc2nc(C)cc(-c3cn(C)c4ccc(F)cc34)n2)c(OC)cc1N(C)CCN(C)C | 998 |
| COc1cc(N(C)CCN(C)C)c(NC(=O)/C=C\C(C)C)cc1Nc1nc(C)cc(-c2cn(C)c3ccccc23)n1 | 38 |
| CC/C=C\C(=O)Nc1cc(Nc2ncc(C#N)c(-c3cn(C)c4ccc(F)cc34)n2)c(OC)cc1N(C)CCN(C)C | > 2000 |
| C=CC(=O)Nc1cc(Nc2ncc(C#N)c(-c3cn(C)c4ccc(F)cc34)n2)c(OC)cc1N(C)CCN(C)C | > 2000 |
| COc1cc(N(C)CCN(C)C)c(NC(=O)/C=C\C(C)C)cc1Nc1nc(C)cc(-c2cn(C)c3ccc(F)cc23)n1 | 892 |
| CC/C=C\C(=O)Nc1cc(Nc2nccc(-c3cn(C)c4ccc(F)cc34)n2)c(OC)cc1N(C)CCN(C)C | 388 |
| COc1cc(N(C)CCN(C)C)c(NC(=O)/C=C\C(C)C)cc1Nc1ncc(C#N)c(-c2cn(C)c3ccccc23)n1 | 219 |
| COc1cc(N(C)CCN(C)C)c(NC(=O)/C=C\C(C)C)cc1Nc1nccc(-c2cn(C)c3ccc(F)cc23)n1 | > 2000 |
| COc1cc(N(C)CCN(C)C)c(NC(=O)/C=C\C(C)C)cc1Nc1ncc(C#N)c(-c2cn(C)c3ccc(F)cc23)n1 | 360 |
| CCC/C=C\C(=O)Nc1cc(Nc2ncc(C#N)c(-c3cn(C)c4ccc(F)cc34)n2)c(OC)cc1N(C)CCN(C)C | 201 |
| COc1cc(N(C)CCN(C)C)c(NC(=O)/C=C\C(C)C)cc1Nc1nccc(-c2cn(C)c3ccccc23)n1 | 397 |
| C/C=C\C(=O)Nc1cc(Nc2nccc(-c3cn(C)c4ccccc34)n2)c(OC)cc1N(C)CCN(C)C | 52 |

System: A549
Assay: Antiproliferative activity against human A549 cells after 72 hrs by MTT assay
Type: functional, cell-based
Conditions: A549, 72 h
Summary of the method: (§1)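 MTT assay; cells grown as monolayers in DMEM or RPMI1640 with 10% FBS at 37 °C, 5% CO2 for 24 h, then compound added for 72 h. MTT at 5 μg/mL for 4 h at 37 °C, formazan dissolved in DMSO, absorbance read at 492 nm with 630 nm reference. Each compound tested three times per line; IC50 from averaged determinations.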

| Compound | IC50 [nM] |
| --- | --- |
| CCC/C=C\C(=O)Nc1cc(Nc2nc(C)cc(-c3cn(C)c4ccc(F)cc34)n2)c(OC)cc1N(C)CCN(C)C | 13300 |
| COc1cc(N(C)CCN(C)C)c(NC(=O)C(Cl)=C(Cl)Cl)cc1Nc1nccc(-c2cn(C)c3ccccc23)n1 | > 50000 |
| CC/C=C\C(=O)Nc1cc(Nc2nc(C)cc(-c3cn(C)c4ccc(F)cc34)n2)c(OC)cc1N(C)CCN(C)C | 9150 |
| C=CC(=O)Nc1cc(Nc2nccc(-c3cn(C)c4ccccc34)n2)c(OC)cc1N(C)CCN(C)C [OSIMERTINIB] | 615 |
| COc1cc(N(C)CCN(C)C)c(NC(=O)/C=C\C(C)C)cc1Nc1nc(C)cc(-c2cn(C)c3ccccc23)n1 | 1070 |
| CC/C=C\C(=O)Nc1cc(Nc2ncc(C#N)c(-c3cn(C)c4ccc(F)cc34)n2)c(OC)cc1N(C)CCN(C)C | 4720 |
| C=CC(=O)Nc1cc(Nc2ncc(C#N)c(-c3cn(C)c4ccc(F)cc34)n2)c(OC)cc1N(C)CCN(C)C | 9700 |
| COc1cc(N(C)CCN(C)C)c(NC(=O)/C=C\C(C)C)cc1Nc1nc(C)cc(-c2cn(C)c3ccc(F)cc23)n1 | 9080 |
| CC/C=C\C(=O)Nc1cc(Nc2nccc(-c3cn(C)c4ccc(F)cc34)n2)c(OC)cc1N(C)CCN(C)C | 3600 |
| COc1cc(N(C)CCN(C)C)c(NC(=O)/C=C\C(C)C)cc1Nc1ncc(C#N)c(-c2cn(C)c3ccccc23)n1 | 1100 |
| COc1cc(N(C)CCN(C)C)c(NC(=O)/C=C\C(C)C)cc1Nc1nccc(-c2cn(C)c3ccc(F)cc23)n1 | 6140 |
| COc1cc(N(C)CCN(C)C)c(NC(=O)/C=C\C(C)C)cc1Nc1ncc(C#N)c(-c2cn(C)c3ccc(F)cc23)n1 | 185 |
| CCC/C=C\C(=O)Nc1cc(Nc2ncc(C#N)c(-c3cn(C)c4ccc(F)cc34)n2)c(OC)cc1N(C)CCN(C)C | 741 |
| COc1cc(N(C)CCN(C)C)c(NC(=O)/C=C\C(C)C)cc1Nc1nccc(-c2cn(C)c3ccccc23)n1 | 612 |
| C/C=C\C(=O)Nc1cc(Nc2nccc(-c3cn(C)c4ccccc34)n2)c(OC)cc1N(C)CCN(C)C | 660 |

System: HepG2
Assay: Antiproliferative activity against human HepG2 cells after 72 hrs by MTT assay
Type: functional, cell-based
Conditions: HepG2, 72 h
Summary of the method: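 MTT assay; cells grown as monolayers in DMEM or RPMI1640 with 10% FBS at 37 °C, 5% CO2 for 24 h, then compound added for 72 h. Each compound tested three times per line; IC50 from averaged determinations.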

| Compound | IC50 [nM] |
| --- | --- |
| CCC/C=C\C(=O)Nc1cc(Nc2nc(C)cc(-c3cn(C)c4ccc(F)cc34)n2)c(OC)cc1N(C)CCN(C)C | 12100 |
| COc1cc(N(C)CCN(C)C)c(NC(=O)C(Cl)=C(Cl)Cl)cc1Nc1nccc(-c2cn(C)c3ccccc23)n1 | > 50000 |
| CC/C=C\C(=O)Nc1cc(Nc2nc(C)cc(-c3cn(C)c4ccc(F)cc34)n2)c(OC)cc1N(C)CCN(C)C | 11000 |
| COc1cc(N(C)CCN(C)C)c(NC(=O)/C=C\C(C)C)cc1Nc1nc(C)cc(-c2cn(C)c3ccccc23)n1 | 3550 |
| CC/C=C\C(=O)Nc1cc(Nc2ncc(C#N)c(-c3cn(C)c4ccc(F)cc34)n2)c(OC)cc1N(C)CCN(C)C | 5880 |
| C=CC(=O)Nc1cc(Nc2ncc(C#N)c(-c3cn(C)c4ccc(F)cc34)n2)c(OC)cc1N(C)CCN(C)C | 17500 |
| COc1cc(N(C)CCN(C)C)c(NC(=O)/C=C\C(C)C)cc1Nc1nc(C)cc(-c2cn(C)c3ccc(F)cc23)n1 | 14000 |
| CC/C=C\C(=O)Nc1cc(Nc2nccc(-c3cn(C)c4ccc(F)cc34)n2)c(OC)cc1N(C)CCN(C)C | 5280 |
| COc1cc(N(C)CCN(C)C)c(NC(=O)/C=C\C(C)C)cc1Nc1ncc(C#N)c(-c2cn(C)c3ccccc23)n1 | 1810 |
| COc1cc(N(C)CCN(C)C)c(NC(=O)/C=C\C(C)C)cc1Nc1nccc(-c2cn(C)c3ccc(F)cc23)n1 | 3920 |
| COc1cc(N(C)CCN(C)C)c(NC(=O)/C=C\C(C)C)cc1Nc1ncc(C#N)c(-c2cn(C)c3ccc(F)cc23)n1 | 2840 |
| CCC/C=C\C(=O)Nc1cc(Nc2ncc(C#N)c(-c3cn(C)c4ccc(F)cc34)n2)c(OC)cc1N(C)CCN(C)C | 2010 |
| COc1cc(N(C)CCN(C)C)c(NC(=O)/C=C\C(C)C)cc1Nc1nccc(-c2cn(C)c3ccccc23)n1 | 4390 |
| C/C=C\C(=O)Nc1cc(Nc2nccc(-c3cn(C)c4ccccc34)n2)c(OC)cc1N(C)CCN(C)C | 6930 |

System: NCI-H1975
Assay: Antiproliferative activity against human NCI-H1975 cells after 72 hrs by MTT assay
Type: functional, cell-based
Conditions: NCI-H1975, 72 h
Summary of the method: as §1

| Compound | IC50 [nM] |
| --- | --- |
| CCC/C=C\C(=O)Nc1cc(Nc2nc(C)cc(-c3cn(C)c4ccc(F)cc34)n2)c(OC)cc1N(C)CCN(C)C | 12200 |
| COc1cc(N(C)CCN(C)C)c(NC(=O)C(Cl)=C(Cl)Cl)cc1Nc1nccc(-c2cn(C)c3ccccc23)n1 | > 50000 |
| CC/C=C\C(=O)Nc1cc(Nc2nc(C)cc(-c3cn(C)c4ccc(F)cc34)n2)c(OC)cc1N(C)CCN(C)C | 10400 |
| COc1cc(N(C)CCN(C)C)c(NC(=O)/C=C\C(C)C)cc1Nc1nc(C)cc(-c2cn(C)c3ccccc23)n1 | 1230 |
| CC/C=C\C(=O)Nc1cc(Nc2ncc(C#N)c(-c3cn(C)c4ccc(F)cc34)n2)c(OC)cc1N(C)CCN(C)C | 10200 |
| C=CC(=O)Nc1cc(Nc2ncc(C#N)c(-c3cn(C)c4ccc(F)cc34)n2)c(OC)cc1N(C)CCN(C)C | 11400 |
| COc1cc(N(C)CCN(C)C)c(NC(=O)/C=C\C(C)C)cc1Nc1nc(C)cc(-c2cn(C)c3ccc(F)cc23)n1 | 8520 |
| CC/C=C\C(=O)Nc1cc(Nc2nccc(-c3cn(C)c4ccc(F)cc34)n2)c(OC)cc1N(C)CCN(C)C | 2600 |
| COc1cc(N(C)CCN(C)C)c(NC(=O)/C=C\C(C)C)cc1Nc1ncc(C#N)c(-c2cn(C)c3ccccc23)n1 | 1110 |
| COc1cc(N(C)CCN(C)C)c(NC(=O)/C=C\C(C)C)cc1Nc1nccc(-c2cn(C)c3ccc(F)cc23)n1 | 7360 |
| COc1cc(N(C)CCN(C)C)c(NC(=O)/C=C\C(C)C)cc1Nc1ncc(C#N)c(-c2cn(C)c3ccc(F)cc23)n1 | 1130 |
| CCC/C=C\C(=O)Nc1cc(Nc2ncc(C#N)c(-c3cn(C)c4ccc(F)cc34)n2)c(OC)cc1N(C)CCN(C)C | 2420 |
| COc1cc(N(C)CCN(C)C)c(NC(=O)/C=C\C(C)C)cc1Nc1nccc(-c2cn(C)c3ccccc23)n1 | 1820 |
| C/C=C\C(=O)Nc1cc(Nc2nccc(-c3cn(C)c4ccccc34)n2)c(OC)cc1N(C)CCN(C)C | 4540 |
